According to ChEMBL document CHEMBL4610003 (Bioorg Med Chem, 2020):
≈ marks a conversion by molar mass, not a printed value.

Tests used:
hERG (KCNH2) [1] = molecular target: T1, hERG (KCNH2) (Homo sapiens, UniProt Q12809); assay: Inhibition of human ERG at 3 uM relative to control
[2] = test system: Mycobacterium tuberculosis; assay: Antimycobacterial activity against Mycobacterium tuberculosis H37Rv assessed as bacterial growth inhibition incubated for 10 days under anerobic condition followed by incubation under ambient gaseous condition for […] by low oxygen recovery assay; format: functional
Summary of the method: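 Read-out is MIC90, the lowest concentration giving 90% growth inhibition of M.tb H37Rv, in µg/mL. Bacteria were held under non-replicating, low-oxygen conditions (LORA).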

[3] = test system: Mycobacterium tuberculosis; assay: Antimycobacterial activity against Mycobacterium tuberculosis H37Rv assessed as bacterial growth inhibition under replicating, aerobic condition by microplate Alamar blue assay; format: functional
Summary of the method: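 Read-out is MIC90, the lowest concentration giving 90% growth inhibition of M.tb H37Rv, in µg/mL. Bacteria were grown under aerobic, replicating conditions (MABA).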

Vero = assay: Cytotoxicity against African green monkey Vero cells assessed as reduction in cell viability incubated for 72 hrs by […] assay; format: cell-based; conditions: Chlorocebus sabaeus
[4] = Intrinsic clearance in mouse liver microsomes assessed per mg protein; format: ADME, Microsome; conditions: read-out: CLH
Summary of the method: (§1)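 Clearance of compound by human or mouse liver microsomes, expressed as µL/min/mg protein.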

[5] = Intrinsic clearance in human liver microsomes assessed per mg protein; format: ADME, Microsome; conditions: read-out: CLH; summary of the method: as §1
[6] = molecular target: Voltage-gated inwardly rectifying potassium channel KCNH2 (Homo sapiens, UniProt Q12809); assay: Inhibition of human ERG
[7] = Clearance in CD-1 mouse at 2 to 3 mg/kg, iv administered as single bolus dose; format: ADME, organism-based; conditions: in vivo
Summary of the method: (§2)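 Male CD-1 mice received a single intravenous bolus at 2–3 mg/kg. Reported values are IV clearance and the apparent volume of distribution during the terminal phase, in L/kg.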

[8] = AUC (0 to infinity) in CD-1 mouse at 10 mg/kg, po via gavage administered as single dose; format: ADME, organism-based; set-up: dose 10 mg/kg, route oral, time infinity; conditions: in vivo
Summary of the method: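 Male CD-1 mice given a single 10 mg/kg dose by oral gavage. Exposure is reported as area under the curve from 0 to infinity in µg*h/mL.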

[9] = Oral bioavailability in CD-1 mouse at 10 mg/kg administered via gavage as single dose; format: ADME, organism-based; conditions: in vivo
[10] = Apparent volume of distribution during terminal phase in CD-1 mouse at 2 to 3 mg/kg, iv administered as single bolus dose; format: ADME, organism-based; conditions: in vivo; summary of the method: as §2
hERG (KCNH2) [11] = molecular target: T1, hERG (KCNH2); assay: Inhibition of human ERG at 10 uM relative to control
[12] = Protein binding in human plasma; format: ADME, cell-free; conditions: read-out: PPB

T1 sequence (Q12809 whole entry): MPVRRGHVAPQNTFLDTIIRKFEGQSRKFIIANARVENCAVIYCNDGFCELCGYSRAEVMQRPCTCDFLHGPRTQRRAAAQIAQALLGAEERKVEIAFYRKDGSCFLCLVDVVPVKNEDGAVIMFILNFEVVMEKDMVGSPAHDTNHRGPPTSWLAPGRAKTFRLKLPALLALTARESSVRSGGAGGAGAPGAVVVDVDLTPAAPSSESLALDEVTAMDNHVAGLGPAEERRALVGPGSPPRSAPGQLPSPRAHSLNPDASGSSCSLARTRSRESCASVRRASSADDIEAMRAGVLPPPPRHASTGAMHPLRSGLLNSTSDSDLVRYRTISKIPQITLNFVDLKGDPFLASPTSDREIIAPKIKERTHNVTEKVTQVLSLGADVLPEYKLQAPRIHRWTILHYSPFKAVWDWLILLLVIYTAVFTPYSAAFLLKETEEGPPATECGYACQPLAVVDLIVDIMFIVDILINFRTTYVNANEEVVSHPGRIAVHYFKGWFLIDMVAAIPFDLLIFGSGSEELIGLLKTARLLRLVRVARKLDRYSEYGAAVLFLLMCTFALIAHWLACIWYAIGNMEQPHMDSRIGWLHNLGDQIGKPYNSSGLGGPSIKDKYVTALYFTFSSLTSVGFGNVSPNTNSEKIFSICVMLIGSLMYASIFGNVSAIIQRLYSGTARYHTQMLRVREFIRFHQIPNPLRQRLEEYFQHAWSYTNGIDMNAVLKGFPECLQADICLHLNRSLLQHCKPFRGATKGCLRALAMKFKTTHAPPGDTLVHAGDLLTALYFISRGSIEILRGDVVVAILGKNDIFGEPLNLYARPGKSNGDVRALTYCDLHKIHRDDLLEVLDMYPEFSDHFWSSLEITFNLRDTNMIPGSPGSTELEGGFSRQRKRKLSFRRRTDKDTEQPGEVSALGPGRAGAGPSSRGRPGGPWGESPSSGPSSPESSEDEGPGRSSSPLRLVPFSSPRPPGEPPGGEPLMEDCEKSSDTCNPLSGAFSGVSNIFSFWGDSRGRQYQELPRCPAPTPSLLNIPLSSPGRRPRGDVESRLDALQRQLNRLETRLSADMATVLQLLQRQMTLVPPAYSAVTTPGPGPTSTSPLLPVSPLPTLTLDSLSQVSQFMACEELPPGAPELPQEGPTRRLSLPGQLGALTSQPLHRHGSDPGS
Voltage-gated inwardly rectifying potassium channel KCNH2, sequence (Q12809 whole entry): as above

SMILES	inhibition at 3 µM (hERG (KCNH2) [1])	MIC90 [2]	MIC90 [3]	IC50 (Vero)	microsomal CLint [4]	microsomal CLint [5]	IC50 [6]	clearance [7]	AUC(0-inf) [8]	bioavailability [9]	Vz/F [10]	inhibition at 10 µM (hERG (KCNH2) [11])	fraction unbound [12]
COc1nc2ccc(Br)cc2cc1[C@@H](c1cccc(C)c1F)[C@@](O)(CCN(C)C)c1cc(SC)nc(SC)c1 (racemic)	13%	0.06 µg/mL (≈ 0.0951 µM)	< 0.004 µg/mL	–	–	–	–	–	–	–	–	–	–
COc1nc2ccc(C#N)cc2cc1[C@@H](c1cccc(C)c1F)[C@@](O)(CCN(C)C)c1cc(SC)nc(SC)c1 (racemic)	–	0.17 µg/mL (≈ 0.295 µM)	0.02 µg/mL (≈ 0.0347 µM)	> 10 µg/mL	13 µL/min/mg	9.2 µL/min/mg	> 10 µM	22 mL/min/kg	2400 ng·h/mL	31%	79 L/kg	–	–
CCSc1cc([C@](O)(CCN(C)C)[C@H](c2ccccc2)c2cc3cc(Br)ccc3nc2OC)cc(SCC)n1 (racemic)	–	0.05 µg/mL (≈ 0.0798 µM)	0.02 µg/mL (≈ 0.0319 µM)	> 10 µg/mL	17 µL/min/mg	2.3 µL/min/mg	> 30 µM	11 mL/min/kg	4000 ng·h/mL	24%	30 L/kg	–	–
COc1cc([C@](O)(CCN(C)C)[C@@H](c2cc3cc(Br)ccc3nc2OC)c2cccc(C)c2F)cc(OC(F)F)n1 (racemic)	–	0.03 µg/mL (≈ 0.0473 µM)	0.01 µg/mL (≈ 0.0158 µM)	–	–	–	–	–	–	–	–	3%	–
COc1nc2ccc(Br)cc2cc1[C@@H](c1ccnc(OC)c1OC)[C@@](O)(CCN(C)C)c1cc(SC)nc(SC)c1 (racemic)	–	< 0.02 µg/mL	< 0.02 µg/mL	> 10 µg/mL	10 µL/min/mg	8.8 µL/min/mg	2.8 µM	18 mL/min/kg	3900 ng·h/mL	41%	64 L/kg	–	–
COc1cccc([C@H](c2cc3cc(C#N)ccc3nc2OC)[C@@](O)(CCN(C)C)c2cc(SC)nc(SC)c2)c1F (racemic)	–	0.05 µg/mL (≈ 0.0844 µM)	0.03 µg/mL (≈ 0.0506 µM)	> 10 µg/mL	20 µL/min/mg	15 µL/min/mg	5.1 µM	44 mL/min/kg	1100 ng·h/mL	28%	53 L/kg	–	–
CCSc1cc([C@](O)(CCN(C)C)[C@@H](c2cc3cc(C#N)ccc3nc2OC)c2cccc(C)c2F)cc(SCC)n1 (racemic)	–	0.06 µg/mL (≈ 0.0992 µM)	< 0.02 µg/mL	> 10 µg/mL	33 µL/min/mg	9.1 µL/min/mg	> 10 µM	9.4 mL/min/kg	4000 ng·h/mL	22%	41 L/kg	–	–
CCSc1cc([C@](O)(CCN(C)C)[C@H](c2cccc(C)c2)c2cc3cc(C#N)ccc3nc2OC)cc(N(C)C)n1 (racemic)	51%	0.17 µg/mL (≈ 0.298 µM)	0.12 µg/mL (≈ 0.211 µM)	–	–	–	–	–	–	–	–	–	–
CCSc1cc([C@](O)(CCN(C)C)[C@@H](c2cc3cc(Br)ccc3nc2OC)c2cccc(OC)c2F)cc(SCC)n1 (racemic)	–	< 0.02 µg/mL	< 0.02 µg/mL	6.5 µg/mL (≈ 9.63 µM)	12 µL/min/mg	4.9 µL/min/mg	> 10 µM	3.6 mL/min/kg	11900 ng·h/mL	25%	14 L/kg	–	–
CCSc1cc([C@](O)(CCN(C)C)[C@H](c2cccc(C)c2)c2cc3cc(Br)ccc3nc2OC)cc(N(C)C)n1 (racemic)	23%	0.12 µg/mL (≈ 0.192 µM)	0.14 µg/mL (≈ 0.224 µM)	–	–	–	–	–	–	–	–	–	–
CCSc1cc([C@](O)(CCN(C)C)[C@@H](c2cc3cc(C#N)ccc3nc2OC)c2cccc(OC)c2F)cc(SCC)n1 (racemic)	–	0.2 µg/mL (≈ 0.322 µM)	0.1 µg/mL (≈ 0.161 µM)	> 10 µg/mL	27 µL/min/mg	17 µL/min/mg	> 10 µM	29 mL/min/kg	1400 ng·h/mL	24%	93 L/kg	–	–
CCSc1cc([C@](O)(CCN(C)C)[C@@H](c2cc3cc(Br)ccc3nc2OC)c2cccc3c2OCO3)cc(SCC)n1 (racemic)	–	0.06 µg/mL (≈ 0.0895 µM)	0.01 µg/mL (≈ 0.0149 µM)	> 10 µg/mL	12 µL/min/mg	9.5 µL/min/mg	> 10 µM	3.4 mL/min/kg	5500 ng·h/mL	11%	9.4 L/kg	–	–
COc1cc([C@](O)(CCN(C)C)[C@@H](c2cc3cc(Br)ccc3nc2OC)c2cccc(OC)c2F)cc(OC)n1 (racemic) [TBAJ-587]	–	0.01 µg/mL (≈ 0.0163 µM)	–	–	–	2.2 µL/min/mg	–	–	–	–	–	–	< 0.005
COc1cc([C@](O)(CCN(C)C)[C@@H](c2cc3cc(Br)ccc3nc2OC)c2cc(OC)nc(OC)c2OC)cc(OC)n1 (racemic) [TBAJ-876]	–	–	–	–	–	–	–	–	–	–	–	–	< 0.005
COc1nc2ccc(Br)cc2cc1[C@@H](c1ccccc1)[C@@](O)(CCN(C)C)c1cccc2ccccc12 [BEDAQUILINE]	–	0.06 µg/mL (≈ 0.108 µM)	0.03 µg/mL (≈ 0.054 µM)	–	–	–	–	–	17400 ng·h/mL	–	–	–	< 0.005
